Here are results for 3 compounds from ChEMBL document CHEMBL1126641, “Synthesis and opioid activity of dynorphin A-(1-13)NH2 analogues containing cis- and trans-4-aminocyclohexanecarboxylic acid” (J Med Chem, 1993).

Test [1] deals with Delta-type opioid receptor (Rattus norvegicus, UniProt P33533). Description: Compound was tested for binding affinity towards delta-opioid receptor in rat forebrain membrane using [3H]DPDPE. The class given is cell membranes.
For test [2], the target named is Kappa-type opioid receptor (Cavia porcellus, UniProt P41144). Description: Compound was tested for binding affinity towards kappa opioid receptor in guinea pig cerebellar membrane using [3H]bremazocine. The format is cell membranes, Cerebellum. The procedure, abridged:
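Competitive inhibition of [3H]bremazocine binding to guinea pig cerebellar membranes. The incubation mixtures contained 100 nM DAMGO. Affinity is reported as Ki.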

Test [3] has as its target T1, Opioid receptors; mu/kappa/delta (Homo sapiens, UniProt P41145+P41143+P35372). Description: Opioid receptor activity in guinea pig ileum assay. The following applies: target entry is the homologue from another species. The class given is tissue-based, Cavia porcellus.
The target of test [4] is Mu-type opioid receptor (Rattus norvegicus, UniProt P33535). The test is described as follows: Compound was tested for binding affinity towards mu-opioid receptor in rat forebrain membrane using [3H]DAMGO. The class given is cell membranes.
Test [5] addresses T1, Opioid receptors; mu/kappa/delta. Description: ratio is kappa/mu/delta opioid receptors. The class given is protein assay. The procedure, abridged: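 The Ki ratio κ/μ/δ is taken from three binding assays. κ: [3H]bremazocine on guinea pig cerebellar membranes, with 100 nM DAMGO present. μ: [3H]DAMGO on rat forebrain membranes. δ: [3H]DPDPE on rat forebrain membranes.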

SMILES strings stand for the structures. Where “and” joins values, the source holds several entries; their conditions need not be identical. Equal values may be shown once. Residues, ends and D or L forms follow the SMILES beside them.

Chain of Delta-type opioid receptor (P33533 whole entry): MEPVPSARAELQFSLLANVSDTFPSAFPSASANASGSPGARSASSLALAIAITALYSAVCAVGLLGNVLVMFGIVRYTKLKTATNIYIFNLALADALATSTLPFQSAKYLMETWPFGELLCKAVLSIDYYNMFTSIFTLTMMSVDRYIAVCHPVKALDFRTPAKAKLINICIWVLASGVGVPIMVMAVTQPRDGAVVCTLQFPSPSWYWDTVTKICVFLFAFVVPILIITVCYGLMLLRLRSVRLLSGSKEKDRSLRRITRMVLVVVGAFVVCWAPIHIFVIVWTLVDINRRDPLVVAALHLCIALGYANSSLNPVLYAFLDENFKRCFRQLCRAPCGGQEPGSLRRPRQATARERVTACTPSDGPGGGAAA
Chain of Kappa-type opioid receptor (P41144 whole entry): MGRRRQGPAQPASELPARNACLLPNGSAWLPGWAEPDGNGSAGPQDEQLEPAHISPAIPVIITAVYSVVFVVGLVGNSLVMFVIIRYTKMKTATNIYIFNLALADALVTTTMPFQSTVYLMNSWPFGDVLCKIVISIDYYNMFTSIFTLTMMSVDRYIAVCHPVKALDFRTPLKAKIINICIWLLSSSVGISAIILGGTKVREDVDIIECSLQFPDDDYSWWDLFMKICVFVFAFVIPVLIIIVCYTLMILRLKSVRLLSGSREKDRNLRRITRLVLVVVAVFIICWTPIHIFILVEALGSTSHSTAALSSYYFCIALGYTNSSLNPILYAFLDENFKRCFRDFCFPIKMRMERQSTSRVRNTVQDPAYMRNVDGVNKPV
Chain of Mu-type opioid receptor (P33535 whole entry): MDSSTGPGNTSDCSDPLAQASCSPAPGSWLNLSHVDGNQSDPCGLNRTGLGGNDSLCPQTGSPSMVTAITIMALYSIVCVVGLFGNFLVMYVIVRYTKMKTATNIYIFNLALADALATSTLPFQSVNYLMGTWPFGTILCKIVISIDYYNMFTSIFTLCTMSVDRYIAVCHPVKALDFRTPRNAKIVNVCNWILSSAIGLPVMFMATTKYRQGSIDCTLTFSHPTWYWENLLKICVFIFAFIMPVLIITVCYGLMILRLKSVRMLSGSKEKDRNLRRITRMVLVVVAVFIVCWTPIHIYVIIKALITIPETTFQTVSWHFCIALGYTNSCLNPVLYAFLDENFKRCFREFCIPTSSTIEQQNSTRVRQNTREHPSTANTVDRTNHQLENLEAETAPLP
T1 sequence (P35372 whole entry, looked up): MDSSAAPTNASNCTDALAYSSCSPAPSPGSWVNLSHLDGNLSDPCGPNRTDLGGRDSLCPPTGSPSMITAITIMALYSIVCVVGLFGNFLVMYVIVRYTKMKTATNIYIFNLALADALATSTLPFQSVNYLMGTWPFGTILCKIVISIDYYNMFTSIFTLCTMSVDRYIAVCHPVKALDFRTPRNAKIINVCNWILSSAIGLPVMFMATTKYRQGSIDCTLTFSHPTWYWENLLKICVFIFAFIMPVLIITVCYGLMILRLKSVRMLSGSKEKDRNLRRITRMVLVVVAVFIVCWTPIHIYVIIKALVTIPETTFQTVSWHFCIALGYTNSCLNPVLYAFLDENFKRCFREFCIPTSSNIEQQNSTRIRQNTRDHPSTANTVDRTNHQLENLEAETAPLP
T1 sequence (P41143 whole entry, looked up): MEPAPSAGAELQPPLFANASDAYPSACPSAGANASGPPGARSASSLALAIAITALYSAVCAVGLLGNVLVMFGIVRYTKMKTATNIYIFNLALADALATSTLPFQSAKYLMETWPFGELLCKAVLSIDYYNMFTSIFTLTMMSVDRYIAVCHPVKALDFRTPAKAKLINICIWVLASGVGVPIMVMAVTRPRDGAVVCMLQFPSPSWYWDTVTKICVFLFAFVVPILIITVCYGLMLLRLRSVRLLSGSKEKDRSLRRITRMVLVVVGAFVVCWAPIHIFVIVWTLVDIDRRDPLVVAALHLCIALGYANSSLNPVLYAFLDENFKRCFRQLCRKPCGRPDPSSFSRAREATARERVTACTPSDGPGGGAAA
T1 sequence (P41145 whole entry, looked up): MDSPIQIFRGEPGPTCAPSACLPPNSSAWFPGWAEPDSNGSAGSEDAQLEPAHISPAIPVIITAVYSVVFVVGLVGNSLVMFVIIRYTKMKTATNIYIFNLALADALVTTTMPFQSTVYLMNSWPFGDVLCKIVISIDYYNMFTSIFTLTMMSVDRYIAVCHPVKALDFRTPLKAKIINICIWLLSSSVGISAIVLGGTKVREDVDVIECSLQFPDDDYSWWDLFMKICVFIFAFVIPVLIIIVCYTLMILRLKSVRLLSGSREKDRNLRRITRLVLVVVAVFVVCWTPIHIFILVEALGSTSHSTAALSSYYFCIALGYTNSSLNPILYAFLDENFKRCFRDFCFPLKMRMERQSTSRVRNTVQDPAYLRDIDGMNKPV

The Ki is a measure of affinity in units of concentration, obtained from inhibition or displacement. High values mean a looser hold on the target, low ones a stronger hold on the target. Usually IC50 stands for the concentration at which inhibition is half-maximal. On to `CC[C@H](C)[C@H](NC(=O)[C@H](CCCN=C(N)N)NC(=O)[C@H](CCCN=C(N)N)NC(=O)[C@H](CC(C)C)NC(=O)[C@H](Cc1ccccc1)NC(=O)CNC(=O)CNC(=O)[C@@H](N)Cc1ccc(O)cc1)C(=O)N[C@@H](CCCN=C(N)N)C(=O)N1CCC[C@H]1C(=O)N[C@@H](CCCCN)C(=O)N[C@@H](CC(C)C)C(=O)N[C@@H](CCCCN)C(N)=O`, for which the Ki is 0.00388 µM in test [1], 0.000146 µM in test [2] and 0.000194 µM in test [4]. The same compound displayed an IC50 in test [3] of 0.00024 µM.
Turning to `CC[C@H](C)[C@H](NC(=O)[C@H](CCCN=C(N)N)NC(=O)[C@H](CCCN=C(N)N)NC(=O)[C@H](CC(C)C)NC(=O)[C@H](Cc1ccccc1)NC(=O)CNC(=O)C(C)(C)NC(=O)[C@@H](N)Cc1ccc(O)cc1)C(=O)N[C@@H](CCCN=C(N)N)C(=O)N1CCC[C@H]1C(=O)N[C@@H](CCCCN)C(=O)N[C@@H](CC(C)C)C(=O)N[C@@H](CCCCN)C(N)=O` (HELM PEPTIDE1{Y.[Aib].G.F.L.R.R.I.R.P.K.L.K.[am]}$$$$V2.0), the results for the Ki in test [2] and in test [4] were 0.05 µM and 0.01 µM, respectively.
As to `CC[C@H](C)[C@H](NC(=O)[C@H](CCCN=C(N)N)NC(=O)[C@H](CCCN=C(N)N)NC(=O)[C@H](CC(C)C)NC(=O)[C@H](Cc1ccccc1)NC(=O)C1CCC(NC(=O)[C@@H](N)Cc2ccc(O)cc2)CC1)C(=O)N[C@@H](CCCN=C(N)N)C(=O)N1CCC[C@H]1C(=O)N[C@@H](CCCCN)C(=O)N[C@@H](CC(C)C)C(=O)N[C@@H](CCCCN)C(N)=O` (stereo partly specified) (HELM PEPTIDE1{Y.[O=C(C1CCC(N[*:1])CC1)[*:2]].F.L.R.R.I.R.P.K.L.K.[am]}$$$$V2.0), the Ki in test [1] is 1.37 µM and 1.91 µM; in test [2], 0.0134 µM and 0.0091 µM; in test [4], 0.275 µM and 0.117 µM. The IC50 in test [3] came out at 4.09 µM. For the same compound, in test [5], the Ratio is 4.62 and 3.66.
